Tested on: Slug, CD44, EGFR, and VEGFA genes
Type: cell-based, human
Details: ectopic expression, ZMYND8-depleted DU145 cells, n = 5
Summary of the method: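 DU145 cells were infected with shZMYND8-97 lentivirus, then transfected with control vector, wild-type FLAG-ZMYND8, PHD point mutants (D108A, F109D) or a Bromo mutant (YN/AA). Construct expression was checked by western blot. DU145 cells treated with shLuciferase and transfected with control vector served as the control. CD44, Slug, VEGFA and EGFR expression was measured across 5 replicates.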

B1: FLAG-ZMYND8: ectopically expressed WT FLAG-ZMYND8 (protein, UniProt Q9ULU4 1-1186, looked up)
MYND-type zinc …: MDISTRSKDPGSAERTAQKRKFPSPPHSSNGHSPQDTSTSPIKKKKKPGLLNSNNKEQSELRHGPFYYMKQPLTTDPVDVVPQDGRNDFYCWVCHREGQVLCCELCPRVYHAKCLRLTSEPEGDWFCPECEKITVAECIETQSKAMTMLTIEQLSYLLKFAIQKMKQPGTDAFQKPVPLEQHPDYAEYIFHPMDLCTLEKNAKKKMYGCTEAFLADAKWILHNCIIYNGGNHKLTQIAKVVIKICEHEMNEIEVCPECYLAACQKRDNWFCEPCSNPHPLVWAKLKGFPFWPAKALRDKDGQVDARFFGQHDRAWVPINNCYLMSKEIPFSVKKTKSIFNSAMQEMEVYVENIRRKFGVFNYSPFRTPYTPNSQYQMLLDPTNPSAGTAKIDKQEKVKLNFDMTASPKILMSKPVLSGGTGRRISLSDMPRSPMSTNSSVHTGSDVEQDAEKKATSSHFSASEESMDFLDKSTASPASTKTGQAGSLSGSPKPFSPQLSAPITTKTDKTSTTGSILNLNLDRSKAEMDLKELSESVQQQSTPVPLISPKRQIRSRFQLNLDKTIESCKAQLGINEISEDVYTAVEHSDSEDSEKSDSSDSEYISDDEQKSKNEPEDTEDKEGCQMDKEPSAVKKKPKPTNPVEIKEELKSTSPASEKADPGAVKDKASPEPEKDFSEKAKPSPHPIKDKLKGKDETDSPTVHLGLDSDSESELVIDLGEDHSGREGRKNKKEPKEPSPKQDVVGKTPPSTTVGSHSPPETPVLTRSSAQTSAAGATATTSTSSTVTVTAPAPAATGSPVKKQRPLLPKETAPAVQRVVWNSSSKFQTSSQKWHMQKMQRQQQQQQQQNQQQQPQSSQGTRYQTRQAVKAVQQKEITQSPSTSTITLVTSTQSSPLVTSSGSMSTLVSSVNADLPIATASADVAADIAKYTSKMMDAIKGTMTEIYNDLSKNTTGSTIAEIRRLRIEIEKLQWLHQQELSEMKHNLELTMAEMRQSLEQERDRLIAEVKKQLELEKQQAVDETKKKQWCANCKKEAIFYCCWNTSYCDYPCQQAHWPEHMKSCTQSATAPQQEADAEVNTETLNKSSQGSSSSTQSAPSETASASKEKETSAEKSKESGSTLDLSGSRETPSSILLGSNQGSDHSRSNKSSWSSSDEKRGSTRSDHNTSTSTKSLLPKESRLDTFWD
modifications: FLAG tag
expression levels of Slug, CD44, EGFR, and VEGFA genes: significantly downregulated

From article PMC4975651 (Molecular cell, 2016)
